Measurements reported in ChEMBL document CHEMBL1649420, “Identifying chelators for metalloprotein inhibitors using a fragment-based approach” (J Med Chem, 2011).

Legend:
[1] = biological target: T1, 72 kDa type IV collagenase (Homo sapiens, UniProt P08253); assay: Inhibition of human recombinant MMP2 at 25 uM after 30 mins
How it was run: (§1)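 Enzyme (1.16 U) preincubated 30 min at 37 °C with fragment in 50 mM HEPES, 10 mM CaCl2, 0.05% Brij-35, pH 7.5. Fluorogenic Mca peptide substrate (4 μM final) then added. Rate of fluorescence increase compared with no-inhibitor control (100%). Single-point 25 μM final for the 8-hydroxyquinoline sublibrary. IC50 fitted to dose-response curves from serial dilutions of DMSO stocks.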
Target sequence in this assay (P08253 110-660 limits assumed): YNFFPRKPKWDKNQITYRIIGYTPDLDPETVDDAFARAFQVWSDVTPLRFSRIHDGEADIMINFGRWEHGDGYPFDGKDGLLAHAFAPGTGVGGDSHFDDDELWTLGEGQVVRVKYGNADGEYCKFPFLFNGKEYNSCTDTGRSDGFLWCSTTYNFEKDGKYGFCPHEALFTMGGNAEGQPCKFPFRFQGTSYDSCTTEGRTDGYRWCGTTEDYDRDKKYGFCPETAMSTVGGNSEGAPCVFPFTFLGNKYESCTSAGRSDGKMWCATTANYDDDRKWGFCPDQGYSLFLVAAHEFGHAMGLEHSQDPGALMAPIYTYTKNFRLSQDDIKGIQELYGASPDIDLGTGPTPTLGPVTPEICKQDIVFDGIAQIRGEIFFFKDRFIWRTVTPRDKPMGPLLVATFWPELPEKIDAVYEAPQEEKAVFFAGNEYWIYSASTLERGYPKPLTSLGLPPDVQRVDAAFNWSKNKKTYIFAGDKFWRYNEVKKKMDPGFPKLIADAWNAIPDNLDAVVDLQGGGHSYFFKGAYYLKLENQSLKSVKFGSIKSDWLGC

[2] = biological target: T1, 72 kDa type IV collagenase; assay: Inhibition of human recombinant MMP2 after 30 mins; how it was run: as §1
Target sequence in this assay (P08253 whole entry, the tested form may be a part): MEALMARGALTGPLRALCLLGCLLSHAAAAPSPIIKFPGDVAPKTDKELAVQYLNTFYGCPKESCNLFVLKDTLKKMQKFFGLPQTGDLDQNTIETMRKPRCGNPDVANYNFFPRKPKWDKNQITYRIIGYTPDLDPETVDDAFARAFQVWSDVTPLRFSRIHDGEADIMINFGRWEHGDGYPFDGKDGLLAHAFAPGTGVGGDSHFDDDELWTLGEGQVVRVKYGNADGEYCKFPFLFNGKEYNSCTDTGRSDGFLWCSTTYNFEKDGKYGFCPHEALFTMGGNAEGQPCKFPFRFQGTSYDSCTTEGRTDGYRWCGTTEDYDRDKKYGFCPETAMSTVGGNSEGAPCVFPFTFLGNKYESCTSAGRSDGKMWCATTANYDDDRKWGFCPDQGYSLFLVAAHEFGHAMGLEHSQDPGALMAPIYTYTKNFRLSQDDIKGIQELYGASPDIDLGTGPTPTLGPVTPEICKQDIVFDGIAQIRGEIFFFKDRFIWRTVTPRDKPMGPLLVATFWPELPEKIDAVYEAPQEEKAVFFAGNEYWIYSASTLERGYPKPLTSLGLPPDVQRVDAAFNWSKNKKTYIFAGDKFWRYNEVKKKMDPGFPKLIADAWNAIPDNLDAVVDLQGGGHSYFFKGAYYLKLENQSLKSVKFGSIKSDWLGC

[3] = biological target: T2, Nitric oxide synthase, inducible (Mus musculus) (UniProt P29477); settings: at 1 mM;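 further: recombinant enzyme, activity read out colorimetrically after 40 min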
T2 sequence (whole entry): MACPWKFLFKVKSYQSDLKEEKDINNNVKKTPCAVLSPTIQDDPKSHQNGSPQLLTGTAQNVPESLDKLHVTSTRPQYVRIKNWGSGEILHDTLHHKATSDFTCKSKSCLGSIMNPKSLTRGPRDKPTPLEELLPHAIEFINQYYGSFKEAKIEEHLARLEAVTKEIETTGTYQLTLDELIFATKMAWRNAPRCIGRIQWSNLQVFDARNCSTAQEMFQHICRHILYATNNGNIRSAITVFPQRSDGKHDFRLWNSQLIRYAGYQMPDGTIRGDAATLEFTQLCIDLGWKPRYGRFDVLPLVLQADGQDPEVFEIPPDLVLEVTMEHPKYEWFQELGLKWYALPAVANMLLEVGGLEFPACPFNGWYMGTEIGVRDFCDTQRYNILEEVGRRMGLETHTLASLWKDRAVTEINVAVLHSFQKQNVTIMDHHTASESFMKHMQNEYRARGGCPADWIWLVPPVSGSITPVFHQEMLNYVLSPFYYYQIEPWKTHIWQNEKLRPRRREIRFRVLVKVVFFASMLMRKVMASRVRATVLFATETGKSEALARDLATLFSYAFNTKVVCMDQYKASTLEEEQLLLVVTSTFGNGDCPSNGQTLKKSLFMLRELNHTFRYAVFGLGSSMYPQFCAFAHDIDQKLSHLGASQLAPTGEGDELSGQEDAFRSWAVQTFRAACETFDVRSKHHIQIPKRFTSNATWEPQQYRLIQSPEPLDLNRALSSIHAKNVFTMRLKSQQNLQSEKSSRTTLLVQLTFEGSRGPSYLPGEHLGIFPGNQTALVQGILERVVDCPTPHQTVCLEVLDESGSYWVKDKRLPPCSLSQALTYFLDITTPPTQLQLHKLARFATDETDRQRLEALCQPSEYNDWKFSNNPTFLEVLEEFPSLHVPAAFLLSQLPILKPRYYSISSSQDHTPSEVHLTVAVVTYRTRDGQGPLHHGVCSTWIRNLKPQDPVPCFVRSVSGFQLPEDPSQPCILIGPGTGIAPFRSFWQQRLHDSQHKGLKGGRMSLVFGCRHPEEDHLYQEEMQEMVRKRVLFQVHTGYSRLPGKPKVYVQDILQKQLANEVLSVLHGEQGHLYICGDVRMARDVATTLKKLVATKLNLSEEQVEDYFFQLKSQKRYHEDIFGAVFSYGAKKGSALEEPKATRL

[4] = biological target: T3, Polyunsaturated fatty acid 5-lipoxygenase (Homo sapiens) (UniProt P09917); assay: Inhibition of human recombinant 5-lipoxygenase at 1 mM after 10 mins by fluorescence assay
T3 sequence (whole entry): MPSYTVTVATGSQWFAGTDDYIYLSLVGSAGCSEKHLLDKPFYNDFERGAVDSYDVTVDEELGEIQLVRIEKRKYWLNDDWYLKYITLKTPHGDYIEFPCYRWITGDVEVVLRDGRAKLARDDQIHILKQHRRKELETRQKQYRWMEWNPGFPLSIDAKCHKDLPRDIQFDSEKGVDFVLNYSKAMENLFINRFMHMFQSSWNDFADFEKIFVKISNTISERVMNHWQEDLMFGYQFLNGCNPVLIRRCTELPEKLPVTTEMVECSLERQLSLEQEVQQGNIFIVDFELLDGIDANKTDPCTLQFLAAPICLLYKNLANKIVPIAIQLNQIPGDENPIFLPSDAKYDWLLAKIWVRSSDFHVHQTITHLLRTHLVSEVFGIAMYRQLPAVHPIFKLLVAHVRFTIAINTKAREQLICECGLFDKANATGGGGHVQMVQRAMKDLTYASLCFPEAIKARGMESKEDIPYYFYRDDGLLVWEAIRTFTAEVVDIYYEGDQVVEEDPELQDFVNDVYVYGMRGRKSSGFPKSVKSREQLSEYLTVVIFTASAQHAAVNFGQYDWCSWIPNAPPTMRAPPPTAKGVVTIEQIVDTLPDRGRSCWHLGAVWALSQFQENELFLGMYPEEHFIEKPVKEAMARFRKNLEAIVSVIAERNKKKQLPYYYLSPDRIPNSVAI

[5] = biological target: T4, Tyrosinase (Agaricus bisporus) (UniProt O42713); settings: at 1 mM
T4 sequence (whole entry): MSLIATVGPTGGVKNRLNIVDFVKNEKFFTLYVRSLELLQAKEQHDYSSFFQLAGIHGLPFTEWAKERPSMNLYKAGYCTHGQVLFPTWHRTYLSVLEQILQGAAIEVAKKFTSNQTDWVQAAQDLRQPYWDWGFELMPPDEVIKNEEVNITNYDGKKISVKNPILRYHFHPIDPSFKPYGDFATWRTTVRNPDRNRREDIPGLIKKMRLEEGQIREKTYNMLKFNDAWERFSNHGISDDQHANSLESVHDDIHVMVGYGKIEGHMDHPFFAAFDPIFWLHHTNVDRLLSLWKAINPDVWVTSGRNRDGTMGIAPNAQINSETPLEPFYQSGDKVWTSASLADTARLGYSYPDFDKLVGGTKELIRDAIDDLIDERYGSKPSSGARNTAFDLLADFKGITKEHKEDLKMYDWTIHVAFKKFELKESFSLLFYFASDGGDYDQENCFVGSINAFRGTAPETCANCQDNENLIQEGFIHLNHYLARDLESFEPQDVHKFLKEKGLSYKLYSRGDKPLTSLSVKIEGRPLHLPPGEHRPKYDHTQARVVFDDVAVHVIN

[6] = biological target: Neutrophil collagenase (Homo sapiens) (UniProt P22894); settings: at 1 mM;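 further: recombinant human MMP8 enzyme, percent inhibition read after 30 min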
Chain of Neutrophil collagenase (Homo sapiens) (P22894 101-467 limits assumed): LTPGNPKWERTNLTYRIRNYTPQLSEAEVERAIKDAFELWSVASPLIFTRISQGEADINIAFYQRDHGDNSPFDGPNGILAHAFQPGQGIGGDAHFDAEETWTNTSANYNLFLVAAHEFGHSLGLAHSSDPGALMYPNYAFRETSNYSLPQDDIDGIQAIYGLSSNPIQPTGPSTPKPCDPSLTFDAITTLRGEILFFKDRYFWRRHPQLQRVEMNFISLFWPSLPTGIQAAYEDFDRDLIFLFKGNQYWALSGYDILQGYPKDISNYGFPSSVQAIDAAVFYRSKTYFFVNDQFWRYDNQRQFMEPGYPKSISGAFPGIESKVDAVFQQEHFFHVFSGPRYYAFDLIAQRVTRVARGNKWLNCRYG

[7] = biological target: T1, 72 kDa type IV collagenase; settings: at 1 mM
Target sequence in this assay (P08253 110-660 limits assumed): as the sequence (P08253 110-660 limits assumed) above

[8] = biological target: T5, Interstitial collagenase (Homo sapiens) (UniProt P03956); settings: at 1 mM;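 further: recombinant human enzyme, with inhibition measured after 30 min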
T5 sequence (whole entry): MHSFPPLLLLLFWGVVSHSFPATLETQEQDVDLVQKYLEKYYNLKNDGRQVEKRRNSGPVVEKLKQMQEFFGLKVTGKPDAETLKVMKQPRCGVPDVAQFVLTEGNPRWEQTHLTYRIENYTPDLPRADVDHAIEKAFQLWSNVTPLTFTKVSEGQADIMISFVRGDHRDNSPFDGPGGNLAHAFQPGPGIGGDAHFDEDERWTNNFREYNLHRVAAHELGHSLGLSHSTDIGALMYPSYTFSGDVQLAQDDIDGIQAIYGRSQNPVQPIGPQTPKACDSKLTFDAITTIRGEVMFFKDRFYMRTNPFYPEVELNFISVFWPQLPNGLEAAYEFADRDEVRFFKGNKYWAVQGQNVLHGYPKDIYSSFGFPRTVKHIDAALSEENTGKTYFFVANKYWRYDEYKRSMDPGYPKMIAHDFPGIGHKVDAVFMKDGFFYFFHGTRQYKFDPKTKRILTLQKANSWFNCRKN

[9] = biological target: Stromelysin-1 (Homo sapiens) (UniProt P08254); settings: at 1 mM;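 further: recombinant enzyme, inhibition read after a 30 min incubation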
Chain of Stromelysin-1 (Homo sapiens) (P08254 100-477 limits assumed): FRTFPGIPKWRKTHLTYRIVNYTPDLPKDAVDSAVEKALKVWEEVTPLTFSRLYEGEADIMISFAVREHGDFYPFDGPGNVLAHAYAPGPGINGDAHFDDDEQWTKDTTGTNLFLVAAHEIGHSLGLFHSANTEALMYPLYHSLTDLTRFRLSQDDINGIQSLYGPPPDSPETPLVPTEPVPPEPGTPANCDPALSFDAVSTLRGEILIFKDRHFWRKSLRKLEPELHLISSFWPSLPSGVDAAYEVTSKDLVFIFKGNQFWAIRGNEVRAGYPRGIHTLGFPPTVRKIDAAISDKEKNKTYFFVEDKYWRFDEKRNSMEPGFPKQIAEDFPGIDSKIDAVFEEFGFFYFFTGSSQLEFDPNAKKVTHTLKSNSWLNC

[10] = biological target: T6, Polyunsaturated fatty acid 5-lipoxygenase (Homo sapiens, UniProt P09917); assay: Inhibition of human recombinant 5-lipoxygenase after 10 mins by fluorescence assay
T6 sequence (P09917 whole entry): T3 sequence (whole entry)

[11] = biological target: Matrix metalloproteinase-9 (Homo sapiens) (UniProt P14780); settings: at 1 mM;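 further: recombinant human MMP9, activity read after 30 min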
Chain of Matrix metalloproteinase-9 (Homo sapiens) (P14780 whole entry): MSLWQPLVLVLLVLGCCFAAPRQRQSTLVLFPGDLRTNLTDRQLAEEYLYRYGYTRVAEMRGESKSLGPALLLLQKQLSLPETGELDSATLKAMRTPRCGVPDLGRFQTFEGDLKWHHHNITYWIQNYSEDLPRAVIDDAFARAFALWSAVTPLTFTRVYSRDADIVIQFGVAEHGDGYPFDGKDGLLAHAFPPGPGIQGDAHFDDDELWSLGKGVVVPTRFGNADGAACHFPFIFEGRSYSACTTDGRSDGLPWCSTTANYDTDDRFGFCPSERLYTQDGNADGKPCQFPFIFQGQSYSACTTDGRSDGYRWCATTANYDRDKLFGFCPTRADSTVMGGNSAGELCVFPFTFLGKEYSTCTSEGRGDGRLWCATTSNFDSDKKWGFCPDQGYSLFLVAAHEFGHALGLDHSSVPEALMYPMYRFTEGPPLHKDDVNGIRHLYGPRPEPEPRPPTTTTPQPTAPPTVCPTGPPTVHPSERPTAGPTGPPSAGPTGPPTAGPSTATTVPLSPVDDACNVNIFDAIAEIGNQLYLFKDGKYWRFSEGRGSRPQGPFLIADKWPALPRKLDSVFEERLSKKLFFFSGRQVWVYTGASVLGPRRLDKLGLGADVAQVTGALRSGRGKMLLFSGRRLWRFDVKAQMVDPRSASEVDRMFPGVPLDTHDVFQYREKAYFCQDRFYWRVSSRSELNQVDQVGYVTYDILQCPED

Tyrosinase = biological target: T7, Tyrosinase (Agaricus bisporus, UniProt O42713); assay: Inhibition of mushroom tyrosinase after 10 mins
T7 sequence (O42713 whole entry): T4 sequence (whole entry)

[12] = biological target: T8, Lethal factor (Bacillus anthracis) (UniProt P15917); settings: at 1 mM
T8 sequence (whole entry): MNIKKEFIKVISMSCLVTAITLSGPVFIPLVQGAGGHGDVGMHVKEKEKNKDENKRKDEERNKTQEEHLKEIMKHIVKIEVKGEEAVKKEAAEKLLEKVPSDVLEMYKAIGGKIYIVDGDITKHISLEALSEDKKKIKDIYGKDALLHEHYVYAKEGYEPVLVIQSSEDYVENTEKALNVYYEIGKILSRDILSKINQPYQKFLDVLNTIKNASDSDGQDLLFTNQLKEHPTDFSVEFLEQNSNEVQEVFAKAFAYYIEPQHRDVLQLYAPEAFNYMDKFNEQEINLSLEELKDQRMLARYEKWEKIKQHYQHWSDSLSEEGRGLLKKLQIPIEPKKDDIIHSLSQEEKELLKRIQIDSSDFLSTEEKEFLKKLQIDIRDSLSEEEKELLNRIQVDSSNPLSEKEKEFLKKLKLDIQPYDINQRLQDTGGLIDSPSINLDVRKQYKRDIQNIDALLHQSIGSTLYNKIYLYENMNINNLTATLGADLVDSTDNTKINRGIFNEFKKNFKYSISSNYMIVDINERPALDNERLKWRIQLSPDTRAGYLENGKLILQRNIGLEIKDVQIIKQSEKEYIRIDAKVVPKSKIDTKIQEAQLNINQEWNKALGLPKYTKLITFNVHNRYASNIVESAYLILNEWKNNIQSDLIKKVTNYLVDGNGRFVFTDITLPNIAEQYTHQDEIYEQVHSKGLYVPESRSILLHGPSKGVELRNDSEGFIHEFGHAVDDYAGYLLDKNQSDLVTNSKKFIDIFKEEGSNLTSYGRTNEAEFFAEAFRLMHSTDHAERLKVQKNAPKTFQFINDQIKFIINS

Lethal factor = biological target: T9, Lethal factor (Bacillus anthracis, UniProt P15917); assay: Inhibition of recombinant anthrax lethal factor after 30 mins by fluorescence assay
T9 sequence (P15917 whole entry): T8 sequence (whole entry)

| Compound | inhibition [1] [%] | IC50 [2] [µM] | inhibition [4] [%] | inhibition [6] [%] | inhibition [7] [%] | inhibition [8] [%] | inhibition [9] [%] | inhibition [11] [%] | also measured |
| --- | --- | --- | --- | --- | --- | --- | --- | --- | --- |
| O=S(=O)(Nc1ccc2cccnc2c1O)c1ccc(-c2ccccc2)cc1 | > 65 | 3.9 |  |  |  |  |  |  |  |
| O=C(O)c1cc(O)ccc1O [GENTISIC ACID] |  |  | 86 | 1 | 0 | 13 | -3 | 40 | inhibition [3]: 24%; inhibition [5]: 96%; IC50 [10]: 75 µM |
| Cc1occc(=S)c1O |  |  | 91 | 101 | 100 | 98 | 98 | 100 | IC50 (Tyrosinase): 3.8 µM; inhibition [5]: 102%; IC50 [10]: 11 µM; inhibition [12]: 96% |
| O=C(O)c1cccc(=O)[nH]1 |  |  |  |  |  |  |  |  | IC50 (Tyrosinase): 159 µM |
| O=S(=O)(Nc1ccc(O)c2ncccc12)c1ccc(-c2ccccc2)cc1 | > 65 | 10.8 |  |  |  |  |  |  |  |
| O=S(=O)(Nc1ccc2cccnc2c1O)c1ccc(F)cc1 | > 65 | 3 |  |  |  |  |  |  |  |
| O=S(=O)(Nc1ccc(O)c2ncccc12)c1ccccc1 | > 65 | 8.8 |  |  |  |  |  |  |  |
| O=S(=O)(Nc1ccc(O)c2ncccc12)c1ccc(F)cc1 | > 65 | 7.2 |  |  |  |  |  |  |  |
| O=S(=O)(Nc1ccc2cccnc2c1O)c1ccccc1 | > 65 | 5.6 |  |  |  |  |  |  |  |
| O=S(=O)(Nc1ccc(O)c2ncccc12)c1cccs1 | > 65 | 8.4 |  |  |  |  |  |  |  |
| Oc1cccc2cccnc12 [OXYQUINOLINE] |  | 130 | 61 | 92 | 94 | 77 | 83 | 78 | inhibition [3]: 8%; inhibition [12]: 56% |
| Oc1coccc1=S |  | 76 | 94 | 102 | 100 | 99 | 98 | 100 | IC50 (Lethal factor): 204 µM; inhibition [5]: 97%; inhibition [12]: 101% |
| Nc1cccc(C(=O)O)c1O |  | 389 | 72 | 67 | 70 | 69 | 72 | 59 | inhibition [3]: 18%; inhibition [12]: 90% |
| O=S(=O)(Nc1ccc2cccnc2c1O)c1cccs1 | > 65 | 4.3 |  |  |  |  |  |  |  |
